# Assay results taken from ChEMBL document CHEMBL4428077, “Synthesis and Biological Evaluation of N-((1-(4-(Sulfonyl)piperazin-1-yl)cycloalkyl)methyl)benzamide Inhibitors of Glycine Transporter-1” (J Med Chem, 2016).
# Calls of active or inactive are those of the source. The rule behind the calls is not given here.
# How the values were obtained:
# [1] = Metabolic stability in rat liver microsomes assessed as parent compound remaining at 3 uM incubated for 15 mins by LC-MS analysis; type: ADME, Microsome; conditions: for remaining at 0.25 h, 3 µM: liver microsomes, read-out: Stability
# Summary of the method: (§1)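 Liver microsomes incubated with compound at 3 μM for 15 min. Parent compound remaining was quantified by LC-MS.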
# [2] = molecular target: T1, Sodium- and chloride-dependent glycine transporter 1 (Homo sapiens, UniProt P48067); assay: Inhibition of glycine transporter-1B in human JAR cells assessed as reduction in [14C]glycine uptake preincubated for 10 mins followed by [14C]glycine addition measured after 3 hrs by scintillation proximity assay; type: cell-based
# T1 sequence (P48067 whole entry): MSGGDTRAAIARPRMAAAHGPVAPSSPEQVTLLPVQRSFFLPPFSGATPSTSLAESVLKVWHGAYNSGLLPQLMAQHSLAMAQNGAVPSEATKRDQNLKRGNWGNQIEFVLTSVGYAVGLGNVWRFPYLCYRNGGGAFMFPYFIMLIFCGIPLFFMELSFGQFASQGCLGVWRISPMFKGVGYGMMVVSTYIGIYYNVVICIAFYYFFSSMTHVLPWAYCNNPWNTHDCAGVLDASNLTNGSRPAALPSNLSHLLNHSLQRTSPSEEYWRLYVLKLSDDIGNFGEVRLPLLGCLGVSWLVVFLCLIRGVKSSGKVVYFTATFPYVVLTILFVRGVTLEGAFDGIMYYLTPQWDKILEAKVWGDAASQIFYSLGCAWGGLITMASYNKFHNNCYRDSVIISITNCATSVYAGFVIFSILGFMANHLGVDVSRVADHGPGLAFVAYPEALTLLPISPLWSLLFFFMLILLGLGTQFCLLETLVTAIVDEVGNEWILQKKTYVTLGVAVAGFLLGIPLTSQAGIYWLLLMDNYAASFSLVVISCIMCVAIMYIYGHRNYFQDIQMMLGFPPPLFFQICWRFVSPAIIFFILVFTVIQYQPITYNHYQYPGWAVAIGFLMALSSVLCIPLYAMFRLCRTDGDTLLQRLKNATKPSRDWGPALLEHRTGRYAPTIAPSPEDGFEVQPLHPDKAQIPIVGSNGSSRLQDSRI
# Summary of the method: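 Whole-cell SPA in JAR cells, which endogenously express hGlyT-1b. Cells (50,000 per well) were attached overnight in RPMI/10% FBS at 37 °C, 5% CO₂. [¹⁴C]glycine was then added and incubated 3 h at 37 °C. The assay window was set with unlabeled glycine. A reference standard ran on each plate. IC₅₀ values are means of n ≥ 2.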
# [3] = Metabolic stability in human liver microsomes assessed as parent compound remaining at 3 uM incubated for 15 mins by LC-MS analysis; type: ADME, Microsome; conditions: for remaining at 0.25 h, 3 µM: liver microsomes, read-out: Stability; for Stability: microsomes, 0.25 h, 3 µM; summary of the method: as §1
# [4] = molecular target: T2, Sodium- and chloride-dependent glycine transporter 2 (Homo sapiens, UniProt Q9Y345); assay: Inhibition of human glycine transporter-2 expressed in HEK293 cells assessed as reduction in [14C]glycine uptake preincubated for 10 mins followed by [14C]glycine addition measured after 3 hrs by scintillation proximity assay; type: cell-based
# T2 sequence (Q9Y345 whole entry): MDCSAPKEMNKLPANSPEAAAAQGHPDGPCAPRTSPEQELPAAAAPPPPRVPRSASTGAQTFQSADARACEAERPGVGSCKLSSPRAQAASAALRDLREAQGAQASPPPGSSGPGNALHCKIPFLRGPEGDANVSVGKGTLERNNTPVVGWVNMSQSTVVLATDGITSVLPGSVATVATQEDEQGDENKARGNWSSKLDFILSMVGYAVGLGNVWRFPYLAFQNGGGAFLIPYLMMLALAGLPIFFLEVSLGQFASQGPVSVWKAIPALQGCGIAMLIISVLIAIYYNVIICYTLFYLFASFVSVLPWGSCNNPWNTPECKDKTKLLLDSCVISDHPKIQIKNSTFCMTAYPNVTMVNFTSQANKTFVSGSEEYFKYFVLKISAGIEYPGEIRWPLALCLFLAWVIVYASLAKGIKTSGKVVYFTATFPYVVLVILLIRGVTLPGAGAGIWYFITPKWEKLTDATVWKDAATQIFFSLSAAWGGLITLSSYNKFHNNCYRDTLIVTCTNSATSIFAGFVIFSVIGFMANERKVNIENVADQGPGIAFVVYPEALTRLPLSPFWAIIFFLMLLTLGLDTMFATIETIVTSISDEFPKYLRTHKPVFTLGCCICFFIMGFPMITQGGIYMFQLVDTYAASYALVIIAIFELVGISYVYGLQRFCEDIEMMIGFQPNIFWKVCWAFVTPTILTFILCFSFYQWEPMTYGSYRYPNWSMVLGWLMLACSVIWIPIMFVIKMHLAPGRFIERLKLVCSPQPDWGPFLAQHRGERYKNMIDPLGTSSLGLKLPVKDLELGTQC
# Summary of the method: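 HEK293 cells stably transfected with GlyT-2 (Geneticin-selected polyclonal population) were plated on poly-L-lysine-coated plates in DMEM/10% FBS and incubated overnight. The [¹⁴C]glycine uptake SPA was then run as for JAR cells: uptake buffer, 10 min room-temperature preincubation, 3 h incubation at 37 °C.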
# [5] = test system: Cynomolgus monkey; assay: In vivo inhibition of glycine transporter-1 in cynomolgus monkey assessed as increase in CSF glycine level at 0.3 to 10 mg/kg, po measured at 24 hrs post dose by LC-MS/MS analysis; type: functional, organism-based; conditions: Macaca fascicularis
# Summary of the method: (§2)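 Cynomolgus monkeys, n = 3 per group, given oral doses of 0.4, 1.5, 4.7 or 15.7 μmol/kg. Vehicle was 5% Solutol / 20% Captisol in 25 mM PBS, pH 2. CSF (about 0.30 mL) was drawn through subcutaneous ports with a sterile Huber needle predose and at 0.5, 1, 2, 3, 4, 8, 12 and 24 h. Matched blood was taken at each time. Mean ± SD.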
# [6] = molecular target: T3, Sodium- and chloride-dependent glycine transporter 1 (Homo sapiens) (UniProt P48067); assay: Competitive inhibition of glycine transporter-1 (unknown origin) expressed in HEK293 cells at 12 to 108 nM in presence of [3H]glycine by scintillation proximity assay; type: cell-based
# T3 sequence (whole entry): T1 sequence (P48067 whole entry)
# Summary of the method: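 Whole-cell SPA glycine transport with transfected HEK-293 cells expressing GlyT-1. Increasing [³H]-glycine concentrations were run at several fixed inhibitor concentrations to derive B_max and K_d for glycine and judge the binding mode.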
# [7] = test system: Cynomolgus monkey; assay: In vivo inhibition of glycine transporter-1 in cynomolgus monkey assessed as increase in CSF glycine level at 0.3 to 10 mg/kg, po measured at 2 to 4 hrs post dose by LC-MS/MS analysis; type: functional, organism-based; conditions: Macaca fascicularis; summary of the method: as §2
# [8] = Intrinsic clearance in rat liver microsomes at 3 uM incubated up to 60 mins by LC-MS analysis; type: ADME, Microsome; conditions: read-out: CLH
# Summary of the method: (§3)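 Liver microsomes with a cofactor regeneration system and compound at 3 μM, incubated at 37 °C. Reactions were stopped at 0, 5, 15, 30, 45 and 60 min, in duplicate. Compound remaining was measured by LC-MS. ln(%remaining) was plotted against time, and the slope was normalized to protein to give CL_int. Testosterone at 10 μM served as control.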
# [9] = Intrinsic clearance in human liver microsomes at 3 uM incubated up to 60 mins by LC-MS analysis; type: ADME, Microsome; conditions: read-out: CLH; summary of the method: as §3
SMILES,"remaining at 0.25 h, 3 µM [1] [%]",IC50 [2] [nM],"remaining at 0.25 h, 3 µM [3] [%]",IC50 [4] [nM],further results
Cn1cc(S(=O)(=O)N2CCN(C3(CNC(=O)c4c(F)cccc4F)CCC(F)(F)CC3)CC2)nn1,95,5.1,64,,
Cn1cnc(S(=O)(=O)N2CCN(C3(CNC(=O)c4c(Cl)cccc4Cl)CCC(F)(F)CC3)CC2)c1,94,5.56,22,> 75000,
Cn1cc(S(=O)(=O)N2CCN(C3(CNC(=O)c4ccc(C(F)(F)F)cc4C(F)(F)F)CCC(F)(F)CC3)CC2)nn1,95,0.733,64,,
CC(NC(=O)c1ccc(C(F)(F)F)cc1Cl)C1(N2CCN(S(=O)(=O)c3cn(C)nn3)CC2)CCC(F)(F)CC1.Cl (racemic),,1.03,,,"Stability ([1]; microsomes, 0.25 h, 3 µM): 66%; Stability [3]: 54%"
Cn1cc(S(=O)(=O)N2CCN(C3(CNC(=O)c4ccc(Cl)cc4Cl)CCCCC3)CC2)nn1,,1.54,0,> 75000,
CCCS(=O)(=O)N1CCN(C2(CNC(=O)c3c(C)cc(F)cc3OC)CCC(F)(F)CC2)CC1,,28.5,,> 75000,
"CC(NC(=O)c1ccc(C(F)(F)F)cc1Cl)C1(N2CCN(S(=O)(=O)c3cn(C)nn3)CC2)CCC(F)(F)CC1 (single isomer, unassigned; (+))",,,,,inhibition [5]: inactive; inhibition [6]: Active; inhibition [7]: Active
CCCS(=O)(=O)N1CCN(C2(CNC(=O)c3c(Cl)cccc3Cl)CCC(F)(F)CC2)CC1,,42.4,,> 75000,microsomal CLint at 3 µM [8]: 4.3 µL/min/mg; microsomal CLint at 3 µM [9]: 3.8 µL/min/mg
"CC(NC(=O)c1ccc(C(F)(F)F)cc1Cl)C1(N2CCN(S(=O)(=O)c3cn(C)nn3)CC2)CCC(F)(F)CC1.Cl (single isomer, unassigned; (-))",,,,,Stability [3]: 51%
Nc1cccc(Cl)c1C(=O)NCC1(N2CCN(S(=O)(=O)Cc3ccccc3)CC2)CCCCC1,,9360,,> 75000,
CCCS(=O)(=O)N1CCN(C2(CNC(=O)c3c(Cl)cccc3OC(F)(F)F)CCC(F)(F)CC2)CC1,,29,,> 75000,
Cn1cnc(S(=O)(=O)N2CCN(C3(CNC(=O)c4ccc(F)cc4Cl)CCC(F)(F)CC3)CC2)c1,100,5.09,85,,
Cn1cc(S(=O)(=O)N2CCN(C3(CNC(=O)c4c(Cl)cccc4Cl)CCC(F)(F)CC3)CC2)nn1,91,1.27,33,> 75000,
Cn1cc(S(=O)(=O)N2CCN(C3(CNC(=O)c4ccc(Cl)cc4Cl)CCCCC3)CC2)cn1,,146,,> 75000,
Cn1cnc(S(=O)(=O)N2CCN(C3(CNC(=O)c4ccc(C(F)(F)F)cc4Cl)CCC(F)(F)CC3)CC2)c1,90,2.35,60,> 75000,
Cn1cc(S(=O)(=O)N2CCN(C3(CNC(=O)c4c(Cl)cccc4OC(F)(F)F)CCC(F)(F)CC3)CC2)nn1,87,0.726,24,> 75000,
Cn1cnc(S(=O)(=O)N2CCN(C3(CNC(=O)c4c(Cl)cccc4OC(F)(F)F)CCC(F)(F)CC3)CC2)c1,91,1.49,9.2,> 75000,
CC(C)CS(=O)(=O)N1CCN(C2(CNC(=O)c3c(N)cccc3Cl)CCCCC2)CC1,,,,> 75000,
CCCS(=O)(=O)N1CCN(C2(CNC(=O)c3ccc(F)cc3Cl)CCC(F)(F)CC2)CC1,,38.4,,> 75000,
Cn1cnc(S(=O)(=O)N2CCN(C3(CNC(=O)c4c(F)cccc4F)CCC(F)(F)CC3)CC2)c1,92,18.3,72,> 75000,
Cn1cnc(S(=O)(=O)N2CCN(C3(CNC(=O)c4ccc(Cl)cc4Cl)CCC(F)(F)CC3)CC2)c1,88,5.29,30,> 75000,
CCCS(=O)(=O)N1CCN(C2(CNC(=O)c3ccc(C(F)(F)F)cc3Cl)CCC(F)(F)CC2)CC1,,12.6,,,microsomal CLint at 3 µM [8]: 11 µL/min/mg; microsomal CLint at 3 µM [9]: 16 µL/min/mg
Cn1cc(S(=O)(=O)N2CCN(C3(CNC(=O)c4ccc(F)cc4Cl)CCC(F)(F)CC3)CC2)nn1,100,1.14,69,,
CCCS(=O)(=O)N1CCN(C2(CNC(=O)c3ccc(C(F)(F)F)cc3C(F)(F)F)CCC(F)(F)CC2)CC1,,8.4,,> 75000,microsomal CLint at 3 µM [8]: 4.9 µL/min/mg; microsomal CLint at 3 µM [9]: 19 µL/min/mg
Cn1cc(S(=O)(=O)N2CCN(C3(CNC(=O)c4ccc(Cl)cc4Cl)CCC(F)(F)CC3)CC2)nn1,80,1.24,46,,
